Results taken from ChEMBL document CHEMBL4196178, “Structure-Based Drug Design of Potent Pyrazole Derivatives against Rhinovirus Replication” (J Med Chem, 2018).
Activity calls are given as the source filed them. The rule behind the calls is not given here.

Assays:
[1] = Cytotoxicity against human HeLa Rh cells assessed as reduction in cell viability after 3 days by MTS assay; assay type: cell-based
[2] = Selectivity index, ratio of CC50 for human HeLa Rh cells to EC50 for Rhinovirus B14 capsid infected in human HeLa Rh cells; assay type: toxicity, cell-based; details: read-out: Ratio CC50/EC50
Summary of the method: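 SI = CC₅₀/EC₅₀ for RV-B14 in HeLa Rh cells, both from the same 3-day 35 °C MTS CPE assay. CC₅₀ was obtained by light-microscope scoring of compound-treated uninfected cells, and EC₅₀ from MTS dose-response. Both values were derived by logarithmic interpolation and reported as median ± median absolute deviation.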

[3] = molecular target: T1, VP1 capsid protein (Human rhinovirus sp.) (UniProt Q7T664); test: Inhibition of Rhinovirus B14 capsid infected in human HeLa Rh cells assessed as reduction in viral replication at 1 uM administered 2 hrs before infection measured after 8 hrs post infection by RT-qPCR analysis; assay type: cell-based
T1 sequence (whole entry): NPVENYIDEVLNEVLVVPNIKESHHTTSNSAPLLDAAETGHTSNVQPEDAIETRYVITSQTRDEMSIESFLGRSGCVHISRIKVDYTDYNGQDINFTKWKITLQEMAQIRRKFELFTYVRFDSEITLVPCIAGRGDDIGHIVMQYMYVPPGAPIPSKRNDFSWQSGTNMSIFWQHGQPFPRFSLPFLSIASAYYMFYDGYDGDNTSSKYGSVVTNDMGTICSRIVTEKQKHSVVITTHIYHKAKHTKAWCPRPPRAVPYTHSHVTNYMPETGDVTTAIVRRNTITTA
Summary of the method: (§1)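 HeLa Rh cells adhered overnight, then given 1 µM compound 2 h before, at, or 2, 4 or 6 h after RV-B14 infection. Untreated infected cells served as controls. Cells lysed at 8 h post-infection, DNases heat-inactivated at 75 °C for 15 min. Intracellular viral RNA measured by SYBR one-step qRT-PCR against a gBlock standard series, reported as genome equivalents per sample.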

rhinovirus B14 [4] = test: Antiviral activity against Rhinovirus B14 infected in human HeLa Rh cells assessed as reduction in viral replication at 1 uM administered at the time of infection measured after 8 hrs post infection by RT-qPCR analysis; assay type: functional, organism-based; summary of the method: as §1
rhinovirus B14 [5] = test: Antiviral activity against Rhinovirus B14 infected in human HeLa Rh cells assessed as reduction in viral replication at 1 uM administered at >= 2 hrs post infection measured after 8 hrs post infection by RT-qPCR analysis; assay type: functional, organism-based; summary of the method: as §1
CHO-K1 [6] = test: Genotoxicity in CHOK1 cells assessed as increase in micronucleated cell rates at 1 to 100 uM after 3 hrs in presence of Sprague-Dawley rat S9 fraction and cytokinesis blocking agent cytochalasin B by Giemsa-staining based assay; assay type: toxicity, Cricetulus griseus; details: chinese hamster, s9, 3 h
Summary of the method: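 CHO-K1 cells were seeded at 100,000 cells/ml and pre-incubated 24 h. S9 mix from Aroclor 1254-treated male Sprague-Dawley rat liver (1% S9, 0.5 mM G6P, 0.4 mM NADP) was added at 10%, and compound (1–100 μM) was given in duplicate for 3 h at 37 °C. Controls were medium, 1% DMSO and benzo-a-pyrene 5 µg/ml. Cells then had 21 h in 3 µg/ml cytochalasin B and Giemsa staining. Micronuclei were counted in 1000 binucleated cells per well at doses with CI% decrease <55 ± 5%, and compared by χ² test.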

CHO-K1 [7] = test: Genotoxicity in CHOK1 cells assessed as increase in micronucleated cell rates at 1 to 100 uM after 3 hrs in absence of Sprague-Dawley rat S9 fraction and presence of cytokinesis blocking agent cytochalasin B by Giemsa-staining based assay; assay type: toxicity, Cricetulus griseus; details: chinese hamster, cho-k1, 3 h
Summary of the method: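 CHO-K1 cells were seeded at 100,000 cells/ml and pre-incubated 24 h, then exposed in duplicate to compound (1–100 μM) for 3 h at 37 °C without S9. Controls were medium, 1% DMSO and mitomycin C 0.6 µg/ml. Cells then had 21 h in 3 µg/ml cytochalasin B, followed by methanol fixation and 10% Giemsa. Micronuclei were counted in 1000 binucleated cells per well, restricted to doses with CI% decrease <55 ± 5%, and compared by χ² test.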

Cn1cc(-c2ccc(C[C@@H](O)c3ccc(-n4cccn4)cc3)c([N+](=O)[O-])c2)cn1
CC50 at 72 h [1]: > 342 µM | selectivity ratio [2]: > 136

Cn1cc(-c2ccc(C[C@H](O)c3ccc(-n4cccn4)cc3)c([N+](=O)[O-])c2)cn1
CC50 at 72 h [1]: > 342 µM | selectivity ratio [2]: > 9770 | inhibition [3]: Active | Activity (rhinovirus B14 [4]): Active | Activity (rhinovirus B14 [5]): inactive | Activity (CHO-K1 [6]): Non-Toxic | Activity (CHO-K1 [7]): Non-Toxic

Cn1cc(-c2ccc(C[C@H](O)c3ccc(-n4cncn4)cc3)c([N+](=O)[O-])c2)cn1
CC50 at 72 h [1]: > 342 µM | selectivity ratio [2]: > 5700 | inhibition [3]: Active | Activity (rhinovirus B14 [4]): Active | Activity (rhinovirus B14 [5]): inactive | Activity (CHO-K1 [6]): Non-Toxic | Activity (CHO-K1 [7]): Non-Toxic

Cn1cc(-c2ccc(C[C@@H](O)c3ccc(-n4cncn4)cc3)c([N+](=O)[O-])c2)cn1
CC50 at 72 h [1]: > 342 µM

O=[N+]([O-])c1cc(-c2cncs2)ccc1CC(O)c1ccc(-n2cncn2)cc1 (racemic)
CC50 at 72 h [1]: 44 µM | selectivity ratio [2]: 110

COC(=O)c1ccc(CC(O)c2ccc(-c3ccncc3)cc2)c([N+](=O)[O-])c1 (racemic)
CC50 at 72 h [1]: > 264 µM | selectivity ratio [2]: > 41

Cn1nc(C(F)(F)F)cc1-c1ccc(CC(O)c2ccc(-n3cncn3)cc2)c([N+](=O)[O-])c1 (racemic)
CC50 at 72 h [1]: 21 µM

Cn1nc(C(F)(F)F)cc1-c1ccc(CC(O)c2ccc(-n3cccn3)cc2)c([N+](=O)[O-])c1 (racemic)
CC50 at 72 h [1]: 14 µM | selectivity ratio [2]: 29

O=[N+]([O-])c1cc(-c2ccco2)ccc1CC(O)c1ccc(-c2ccncc2)cc1 (racemic)
CC50 at 72 h [1]: > 86 µM | selectivity ratio [2]: > 72

O=[N+]([O-])c1cc(Cl)ccc1CC(O)c1ccc(-n2cccn2)cc1 (racemic)
CC50 at 72 h [1]: > 100 µM | selectivity ratio [2]: > 781
